Calls of active or inactive are those of the source. The calls are words filed in the database; no cut-off is given here.
Key:
[1] = molecular target: T1, 5-hydroxytryptamine receptor 7 (Homo sapiens, UniProt P34969); assay: Displacement of [3H]-5-CT from human cloned 5HT7 receptor
[2] = molecular target: Adrenergic receptor alpha-1 (Rattus norvegicus) (UniProt P15823+P23944+P43140); assay: Displacement of [3H]prazoin from rat cerebral cortex adrenergic alpha1 receptor at 100 nM; type: tissue-based
In short: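 [3H]prazosin displacement was measured on rat cerebral cortex membranes, using one test concentration of 100 nM. Values are the mean of two independent experiments.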

[3] = molecular target: T2, 5-hydroxytryptamine receptor 1A (Homo sapiens) (UniProt P08908); assay: Displacement of [3H]-8-OH-DPAT from human cloned 5HT1A receptor at 100 nM
T2 sequence (whole entry): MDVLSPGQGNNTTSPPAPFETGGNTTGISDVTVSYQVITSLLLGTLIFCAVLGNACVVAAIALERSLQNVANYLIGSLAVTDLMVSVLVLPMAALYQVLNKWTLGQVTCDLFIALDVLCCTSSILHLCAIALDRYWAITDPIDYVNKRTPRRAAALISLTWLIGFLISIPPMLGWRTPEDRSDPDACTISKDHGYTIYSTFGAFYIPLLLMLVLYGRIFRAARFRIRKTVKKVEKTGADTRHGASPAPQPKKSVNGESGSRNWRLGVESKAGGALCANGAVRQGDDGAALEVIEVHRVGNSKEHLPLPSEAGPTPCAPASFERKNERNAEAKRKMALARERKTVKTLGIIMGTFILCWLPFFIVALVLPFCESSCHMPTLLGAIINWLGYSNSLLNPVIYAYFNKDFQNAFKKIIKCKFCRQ

[4] = molecular target: 5-hydroxytryptamine receptor 7 (Cavia porcellus) (UniProt P50407); assay: Agonist activity at 5HT7 receptor in guinea pig ileum assessed as inhibition of substance P-induced smooth muscle contraction at 1 uM; type: functional, tissue-based
In short: (§1)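 Isolated guinea pig ileum was contracted with substance P. Relaxation was scored as percent relaxation of that contraction. Each run included a cocktail of non-5-HT7 receptor antagonists. To test 5-HT7 mediation, relaxation was repeated with the selective 5-HT7 antagonist at 3 μM; reversal was taken as 5-HT7-mediated.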

[5] = molecular target: T3, Adrenergic receptor alpha-1 (Rattus norvegicus, UniProt P15823+P23944+P43140); assay: Displacement of [3H]prazoin from rat cerebral cortex adrenergic alpha1 receptor; type: tissue-based
T3 sequence (P15823 whole entry): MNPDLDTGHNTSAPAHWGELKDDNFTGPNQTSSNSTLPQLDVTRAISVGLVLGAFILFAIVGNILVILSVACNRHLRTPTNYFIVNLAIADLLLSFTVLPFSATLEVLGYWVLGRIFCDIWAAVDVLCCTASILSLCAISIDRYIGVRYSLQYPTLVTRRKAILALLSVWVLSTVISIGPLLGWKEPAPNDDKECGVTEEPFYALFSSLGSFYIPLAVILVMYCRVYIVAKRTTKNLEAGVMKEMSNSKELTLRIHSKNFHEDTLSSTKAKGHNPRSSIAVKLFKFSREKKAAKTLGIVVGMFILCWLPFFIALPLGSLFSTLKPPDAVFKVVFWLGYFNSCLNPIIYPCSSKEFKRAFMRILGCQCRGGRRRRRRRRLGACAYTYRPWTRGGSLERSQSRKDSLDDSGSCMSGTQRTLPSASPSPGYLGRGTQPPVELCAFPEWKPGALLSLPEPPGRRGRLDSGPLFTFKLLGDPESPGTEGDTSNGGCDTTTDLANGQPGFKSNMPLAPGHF
T3 sequence (P23944 whole entry): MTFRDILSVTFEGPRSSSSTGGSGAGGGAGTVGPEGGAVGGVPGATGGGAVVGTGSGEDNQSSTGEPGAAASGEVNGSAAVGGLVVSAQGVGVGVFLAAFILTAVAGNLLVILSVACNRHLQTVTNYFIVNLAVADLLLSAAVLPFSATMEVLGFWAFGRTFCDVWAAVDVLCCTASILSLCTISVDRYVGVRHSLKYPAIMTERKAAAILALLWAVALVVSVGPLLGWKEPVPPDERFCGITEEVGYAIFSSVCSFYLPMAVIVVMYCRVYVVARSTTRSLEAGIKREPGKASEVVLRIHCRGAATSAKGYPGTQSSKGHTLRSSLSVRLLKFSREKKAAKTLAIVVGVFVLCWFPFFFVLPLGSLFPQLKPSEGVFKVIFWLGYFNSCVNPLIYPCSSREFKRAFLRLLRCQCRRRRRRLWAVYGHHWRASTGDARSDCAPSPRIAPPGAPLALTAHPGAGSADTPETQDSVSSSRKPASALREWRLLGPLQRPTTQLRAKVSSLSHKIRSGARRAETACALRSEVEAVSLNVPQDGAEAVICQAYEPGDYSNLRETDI
T3 sequence (P43140 whole entry): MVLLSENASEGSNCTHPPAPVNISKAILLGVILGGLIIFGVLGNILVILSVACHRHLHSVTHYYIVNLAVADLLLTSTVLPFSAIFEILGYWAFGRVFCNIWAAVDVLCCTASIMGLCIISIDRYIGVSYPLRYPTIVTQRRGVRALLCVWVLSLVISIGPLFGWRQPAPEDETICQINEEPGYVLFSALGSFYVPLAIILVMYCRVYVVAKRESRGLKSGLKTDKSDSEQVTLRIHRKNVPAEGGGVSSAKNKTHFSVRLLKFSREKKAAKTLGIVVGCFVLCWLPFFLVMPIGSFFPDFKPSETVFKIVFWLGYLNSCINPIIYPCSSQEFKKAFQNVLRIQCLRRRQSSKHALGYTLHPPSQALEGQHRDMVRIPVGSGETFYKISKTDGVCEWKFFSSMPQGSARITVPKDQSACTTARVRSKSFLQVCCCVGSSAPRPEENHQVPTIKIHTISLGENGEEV

[6] = molecular target: T1, 5-hydroxytryptamine receptor 7; assay: Antagonist activity at human 5HT7A receptor expressed in human HeLa cells assessed as inhibition of 5-HT-induced cAMP accumulation by ELISA; type: functional, cell-based
In short: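 HeLa cells stably expressing human 5-HT7(a) were seeded in 96-well plates. They were co-treated with 1 μM 5-HT plus test agent. Intracellular cAMP was read by ELISA, and IC50 was taken for inhibition of 5-HT-stimulated cAMP accumulation.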

[7] = molecular target: T4, 5-hydroxytryptamine receptor 1A (Homo sapiens, UniProt P08908); assay: Displacement of [3H]-8-OH-DPAT from human cloned 5HT1A receptor
T4 sequence (P08908 whole entry): T2 sequence (whole entry)

[8] = molecular target: T1, 5-hydroxytryptamine receptor 7; assay: Agonist activity at human 5HT7A receptor expressed in human HeLa cells assessed as stimulation of cAMP accumulation; type: functional, cell-based
In short: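 HeLa cells stably expressing human 5-HT7(a) receptor were cultured and seeded into 96-well plates. Cells were exposed to test agent alone, and intracellular cAMP was measured by ELISA.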

[9] = molecular target: 5-hydroxytryptamine receptor 7 (Cavia porcellus) (UniProt P50407); assay: Agonist activity at 5HT7 receptor in guinea pig ileum assessed as inhibition of substance P-induced smooth muscle contraction at 1 uM in presence of 3 uM SB-269970; type: functional, tissue-based; in short: as §1
[10] = molecular target: 5-hydroxytryptamine receptor 7 (Cavia porcellus) (UniProt P50407); assay: Agonist activity at 5HT7 receptor in guinea pig ileum assessed as inhibition of substance P-induced smooth muscle contraction at 0.5 uM; type: functional, tissue-based; in short: as §1
[11] = molecular target: 5-hydroxytryptamine receptor 7 (Cavia porcellus) (UniProt P50407); assay: Agonist activity at 5HT7 receptor in guinea pig ileum assessed as inhibition of substance P-induced smooth muscle contraction at 0.5 uM in presence of 3 uM SB-269970; type: functional, tissue-based; in short: as §1
[12] = molecular target: 5-hydroxytryptamine receptor 7 (Rattus norvegicus, UniProt P32305); assay: Displacement of [3H]LSD from rat kidney proximal convoluted tubule 5HT7R expressed in COS7 cells; type: cell-based, COS-7
[13] = molecular target: 5-hydroxytryptamine receptor 7 (Cavia porcellus) (UniProt P50407); assay: Agonist activity at 5HT7 receptor in guinea pig ileum assessed as inhibition of substance P-induced smooth muscle contraction at 2 uM; type: functional, tissue-based; in short: as §1
[14] = molecular target: 5-hydroxytryptamine receptor 7 (Cavia porcellus) (UniProt P50407); assay: Agonist activity at 5HT7 receptor in guinea pig ileum assessed as inhibition of substance P-induced smooth muscle contraction at 2 uM in presence of 3 uM SB-269970; type: functional, tissue-based; in short: as §1

T1 sequence (P34969 whole entry): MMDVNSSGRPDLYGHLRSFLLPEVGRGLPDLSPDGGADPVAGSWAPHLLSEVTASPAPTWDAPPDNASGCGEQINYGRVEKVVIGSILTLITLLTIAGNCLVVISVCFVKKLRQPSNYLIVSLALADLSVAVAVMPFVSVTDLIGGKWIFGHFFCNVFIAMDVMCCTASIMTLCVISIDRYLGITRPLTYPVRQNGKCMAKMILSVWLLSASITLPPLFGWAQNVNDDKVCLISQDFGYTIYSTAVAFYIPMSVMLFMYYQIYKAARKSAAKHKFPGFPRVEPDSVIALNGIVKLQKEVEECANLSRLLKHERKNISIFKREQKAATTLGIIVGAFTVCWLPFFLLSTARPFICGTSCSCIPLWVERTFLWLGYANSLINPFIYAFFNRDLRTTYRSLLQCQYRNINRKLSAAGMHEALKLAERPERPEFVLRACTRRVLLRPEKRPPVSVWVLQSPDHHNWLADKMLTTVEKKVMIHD
Sequence of 5-hydroxytryptamine receptor 7 (Cavia porcellus) (P50407 whole entry): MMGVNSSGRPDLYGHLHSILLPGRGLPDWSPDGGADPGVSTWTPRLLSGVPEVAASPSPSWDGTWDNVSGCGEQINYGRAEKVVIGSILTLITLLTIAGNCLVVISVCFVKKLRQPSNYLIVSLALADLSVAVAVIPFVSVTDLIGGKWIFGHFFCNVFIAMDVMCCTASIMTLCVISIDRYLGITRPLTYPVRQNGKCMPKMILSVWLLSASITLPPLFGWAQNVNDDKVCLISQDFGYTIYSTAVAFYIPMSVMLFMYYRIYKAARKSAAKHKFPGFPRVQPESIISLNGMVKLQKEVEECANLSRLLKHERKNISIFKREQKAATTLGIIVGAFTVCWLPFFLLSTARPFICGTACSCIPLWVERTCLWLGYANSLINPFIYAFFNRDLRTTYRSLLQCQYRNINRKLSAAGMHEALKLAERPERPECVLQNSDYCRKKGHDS
Sequence of 5-hydroxytryptamine receptor 7 (Rattus norvegicus, UniProt P32305) (P32305 whole entry): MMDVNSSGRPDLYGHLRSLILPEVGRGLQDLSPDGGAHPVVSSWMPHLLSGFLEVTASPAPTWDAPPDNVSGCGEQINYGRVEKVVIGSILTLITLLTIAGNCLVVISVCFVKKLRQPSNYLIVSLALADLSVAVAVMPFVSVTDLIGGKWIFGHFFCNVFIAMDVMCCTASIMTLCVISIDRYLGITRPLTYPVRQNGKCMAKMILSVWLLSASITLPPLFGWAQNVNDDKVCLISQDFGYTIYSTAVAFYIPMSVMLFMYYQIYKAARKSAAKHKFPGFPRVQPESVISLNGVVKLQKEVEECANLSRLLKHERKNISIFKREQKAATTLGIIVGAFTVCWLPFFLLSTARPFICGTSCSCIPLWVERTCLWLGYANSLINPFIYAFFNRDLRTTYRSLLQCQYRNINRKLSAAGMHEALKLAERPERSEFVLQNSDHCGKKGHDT

| SMILES | Ki [1] | Activity [2] | Activity [3] | Ki [7] | other results |
| --- | --- | --- | --- | --- | --- |
| COc1ccccc1-c1ccccc1N1CCNCC1 | 18.4 nM | – | – | – | – |
| COc1ccccc1-c1cccc(N2CCNCC2)c1 | 8.2 nM | – | – | – | – |
| Cc1ccccc1-c1ccccc1N1CCNCC1 | 6.9 nM | – | – | – | – |
| COc1cccc(OC)c1-c1ccccc1N1CCNCC1 | 96 nM | 10% | 21% | – | – |
| COc1ccc(-c2ccccc2N2CCNCC2)cc1 | 2.6 nM | – | – | 476 nM | Activity [4]: Active; Ki [5]: 156 nM; IC50 [6]: 438 nM; Activity [8]: inactive; Activity [9]: inactive; Activity [10]: Active; Activity [11]: inactive |
| c1ccc2c(N3CCNCC3)cccc2c1 | – | – | – | – | Ki [12]: 83 nM |
| Cc1ccc(-c2cccc(N3CCNCC3)c2)cc1C | 93 nM | 7% | 34% | – | – |
| O=[N+]([O-])c1ccc(-c2cccc(N3CCNCC3)c2)cc1 | 13 nM | 8% | – | 31.4 nM | – |
| c1ccc(-c2ccccc2N2CCNCC2)nc1 | 23 nM | 11% | 23% | – | – |
| Cc1ccc(-c2ccccc2N2CCNCC2)cc1C | 1.9 nM | – | 22% | – | Activity [4]: Active; Ki [5]: 165 nM; Activity [13]: Active; Activity [14]: inactive |
| c1ccc(-c2cccc(N3CCNCC3)c2)cc1 | 25 nM | 21% | – | 72.1 nM | – |
| COc1cccc(OC)c1-c1cccc(N2CCNCC2)c1 | 7.1 nM | 3% | – | 149 nM | – |
| Cc1nn(C)c(C)c1-c1cccc2c1CC[C@H](N(C)C)C2 | – | – | – | – | Activity [4]: Active; Activity [13]: Active; Activity [9]: inactive; Activity [10]: inactive; Activity [14]: inactive |
| c1ccc(-c2ccccc2N2CCNCC2)cc1 | 1.4 nM | – | – | 99 nM | Activity [4]: Active; Ki [5]: 59.1 nM; IC50 [6]: 531 nM; Activity [8]: inactive; Activity [9]: inactive; Activity [10]: Active; Activity [11]: inactive |
| Fc1ccc(-c2ccccc2N2CCNCC2)cc1 | 2.7 nM | 14% | 15% | – | Activity [4]: Active; Activity [9]: inactive; Activity [10]: Active; Activity [11]: inactive |
| O=[N+]([O-])c1ccc(-c2ccccc2N2CCNCC2)cc1 | 7 nM | – | 16% | – | Ki [5]: 105 nM |
| COc1ccc(-c2cccc(N3CCNCC3)c2)cc1 | > 5000 nM | 29% | 42% | – | – |
| Cc1ccccc1-c1cccc(N2CCNCC2)c1 | 1.4 nM | – | – | 17.4 nM | – |
| c1ccc(-c2cccc(N3CCNCC3)c2)nc1 | 80 nM | 27% | – | 14.9 nM | – |
| Fc1ccc(-c2cccc(N3CCNCC3)c2)cc1 | 109 nM | 3% | – | 63.2 nM | – |

— ChEMBL document CHEMBL2163326, “Investigations on the 1-(2-biphenyl)piperazine motif: identification of new potent and selective ligands for the serotonin(7) (5-HT(7)) receptor with agonist or antagonist action in vitro or ex vivo” (J Med Chem, 2012)
